Data reported in article PMC5388449 (Journal of electroanalytical chemistry (Lausanne, …, 2016).
Read-outs that look alike come from different tables or passages of the source.

Tests used:
[1] = molecular target: Concanavalin A (Con A) (Canavalia ensiformis, UniProt P02866); assay: biochemical; type: binding, Canavalia ensiformis (Jack Bean); conditions: for ΔRct (Rct after Con A immobilization – Rct before): single-component SAM on gold wire
[2] = molecular target: Con A; conditions: ITC, depending on ligand density on nanoparticles surface; cited from earlier work
[3] = molecular target: Con A; conditions: QCM, cited from earlier work
[4] = molecular target: Con A; conditions: SPR, cited from earlier work
[5] = molecular target: T1, peanut agglutinin (PNA) (Arachis hypogaea, UniProt P02872); assay: EIS negative control: PNA exposed to SAMs of thiolated mannosides on gold wire; type: binding; conditions: single-component SAM of Man-C8-SH on gold wire, 0.5 μM PNA
T1 sequence (P02872 24-273): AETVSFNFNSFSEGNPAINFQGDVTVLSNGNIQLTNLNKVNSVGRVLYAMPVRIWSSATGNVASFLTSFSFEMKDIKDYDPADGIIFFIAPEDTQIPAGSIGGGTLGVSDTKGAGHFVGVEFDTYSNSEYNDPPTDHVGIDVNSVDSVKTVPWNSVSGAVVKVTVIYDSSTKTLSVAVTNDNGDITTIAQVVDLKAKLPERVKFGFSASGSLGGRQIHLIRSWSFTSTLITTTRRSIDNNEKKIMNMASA
Outline: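 Gold wires cleaned in nitric acid, then 0.5 M NaBH4 for 17 h. SAMs formed from thiolated mannoside, alone or with TEG-SH (1.0 mM total in methanol), 17 h at room temperature. Lectin in 10 mM Tris pH 7.4 with 0.1 M NaCl, 1 mM CaCl2, 1 mM MnCl2; 1 h at room temperature, then rinsed. EIS run at 5.0 mm exposed wire in 5 mM 1:1 ferri/ferrocyanide in 10 mM Tris pH 7.4, 100 kHz–1 Hz, 0.22 V vs Ag/AgCl. Rct obtained by Randles-circuit fit of Nyquist plots.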

[6] = tested on: Con A; conditions: ITC, in solution; cited from earlier work

Row | Compound | Hill coefficient [1] | Kd [1] | LOD [1] | other results
1 | OC[C@H]1O[C@H](OC[C@H]2O[C@H](OCCCCCCCCS)[C@@H](O)[C@@H](O)[C@@H]2O[C@H]2O[C@H](CO)[C@@H](O)[C@H](O)[C@@H]2O)[C@@H](O)[C@@H](O)[C@@H]1O [E, 8-Mercaptooctyl 4,6-di-O-(α-D-mannopyranosyl)-α-D-mannopyranoside] | 0.50 ± 0.06 | 81 ± 31 nM | 11 nM | –
2 | OCCOCCOCCS [TEG-SH, 8-mercapto-3,6-dioxaoctanol, reference compound] | – | – | – | ΔRct (Rct after Con A immobilization – Rct before) ([1]; 0.5 μM Con A, 1 h): 63 ± 13 Ω
3 | dimannose | – | – | – | Kd [2]: 35 to 175 nM
4 | OC[C@H]1O[C@H](OC[C@H]2O[C@H](OCCCCCCCCS)[C@@H](O)[C@@H](O[C@H]3O[C@H](CO)[C@@H](O)[C@H](O)[C@@H]3O)[C@@H]2O)[C@@H](O)[C@@H](O)[C@@H]1O [D, 8-Mercaptooctyl 3,6-di-O-(α-D-mannopyranosyl)-α-D-mannopyranoside] | 0.55 ± 0.05 | 30 ± 5 nM | 13 nM | –
5 | OC[C@H]1O[C@H](O[C@@H]2[C@H](O)[C@@H](OCCCCCCCCS)O[C@H](CO)[C@H]2O)[C@@H](O)[C@@H](O)[C@@H]1O [B, 8-Mercaptooctyl 3-O-(α-D-mannopyranosyl)-α-D-mannopyranoside] | – | 75 ± 20 nM | – | –
6 | OC[C@H]1O[C@H](OC[C@H]2O[C@H](OCCCCCCCCS)[C@@H](O)[C@@H](O)[C@@H]2O)[C@@H](O)[C@@H](O)[C@@H]1O [C, 8-Mercaptooctyl 6-O-(α-D-mannopyranosyl)-α-D-mannopyranoside] | 0.73 ± 0.17 | 14 ± 4 nM | 6 nM | –
7 | OC[C@H]1OC(O)[C@@H](O)[C@@H](O)[C@@H]1O (stereo partly shown) [mannose] | – | – | – | Kd ([3]; 1:2 binding of Con A to mannose): 71 nM; Kd ([3]; mannose–Con A interaction): 250 to 400 nM; Kd ([4]; mannose functionalized on a gold surface, multivalent interactions): 78 nM; Kd ([4]; mannose–Con A interaction): 135 to 400 nM
8 | OC[C@H]1O[C@H](OCCCCCCCCS)[C@@H](O)[C@@H](O)[C@@H]1O [A, 8-mercaptooctyl α-D-mannopyranoside] | – | 70 ± 19 nM | – | increase in Rct value [5]: negligible increase; ΔRct ([1]; mixed SAM 1:4 Man-C8-SH/TEG-SH on gold wire, 0.5 μM Con A, 1 h): 495 ± 15 Ω; ΔRct (Rct after Con A immobilization – Rct before) ([1]; 0.5 μM Con A, 1 h): 299 ± 51 Ω
9 | CO[C@H]1O[C@H](CO)[C@@H](O)[C@H](O)[C@@H]1O [methyl α-D-mannopyranoside] | – | – | – | Ka [6]: 0.82 × 10^4; Kd [6]: 122 µM
